The term IC50 denotes the midpoint of a concentration-inhibition curve.

The source made the active and inactive calls. The calls are words filed in the database; no cut-off is given here.

The nature of data set [1]: Solubility of the compound in dimethylsulfoxide. Format: physicochemical.
The subject of data set [2] is HCT-116. Kind of data set: Cytotoxicity against human HCT116 cells assessed as cell viability under normoxic condition after 24 hrs by MTT assay. Format: functional, cell-based. The settings on record: HCT-116, 24 h. The gist of the method: (§1)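 HCT116 cells seeded at 6.0 × 10^3 cells/well in McCoy's 5A with 10% FBS and antibiotics, grown 24 h, then exposed to compound for 24 h under normoxia (20% O2) or hypoxia (1% O2, 94% N2, 5% CO2, 37 °C). MTT 0.5 mg/mL added for 4 h at 37 °C, cells lysed in DMSO, absorbance read at 570 nm. Final DMSO 1.0% (v/v).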
Background: Tetrazolium dyes change colour on reduction, which living cells bring about.

In data set [3] the test system is HEK293. Kind of data set: Modulation of HIF1 expressed in HEK293 cells assessed as luciferase activity under hypoxic condition at 50 uM after 24 hrs by luminometer analysis relative to hypoxic control. It counts as cell-based. The gist of the method: (§2)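 HEK293 stable clone carrying a luciferase reporter driven by a 68-bp ENO1 hypoxia response element upstream of the SV40 promoter, seeded at 8 × 10^4 cells/well. After 24 h, compound added; 1 h later cells moved to 1% O2 hypoxia for 24 h. Luciferase read by luminometer, expressed as ratio to hypoxic control. Final DMSO 0.5%; triplicate wells.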

In data set [4] the test system is HCT-116. Nature of the data set: Cytotoxicity against human HCT116 cells assessed as cell viability under normoxic condition at 100 uM after 24 hrs by MTT assay. It counts as functional. In outline:
as §1

Data set [5] has as its system HCT-116. Nature of the data set: Cytotoxicity against human HCT116 cells assessed as cell viability under normoxic condition at 200 uM after 24 hrs by MTT assay. It counts as functional. The gist of the method:
as §1

The test system of data set [6] is HCT-116. Kind of data set: Inhibition of HIF1alpha expression in human HCT116 cells under hypoxic condition after 4 hrs by immunoblotting. Format: functional, cell-based. The gist of the method: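 HCT116 cells at 4 × 10^6 per dish, grown 24 h, then exposed 4 h under hypoxia (1% O2) or normoxia (20% O2). Lysed on ice in Tris/SDS/deoxycholate buffer with protease and phosphatase inhibitors; 120 µg protein per lane on 7% SDS-PAGE. Probed with mouse anti-human HIF-1α (1:500) and β-actin control; HRP secondary, chemiluminescence quantitation.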
On the technique in general: In western blotting, separated proteins are transferred to a membrane and probed.

The subject of data set [7] is HCT-116. Kind of data set: Cytotoxicity against human HCT116 cells assessed as cell viability under hypoxic condition at 200 uM after 24 hrs by MTT assay. It counts as functional. The gist of the method: as §1
Data set [8] concerns HCT-116. Kind of data set: Cytotoxicity against human HCT116 cells assessed as cell viability under hypoxic condition at 200 uM after 7 days by clonogenic assay. Format: functional. In outline:
(§3)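 HCT116 cells plated at 3.0 × 10^2 cells per dish and treated 24 h under normoxia (20% O2) or hypoxia (1% O2). On day 7 colonies were washed with PBS, fixed in methanol 30 min at room temperature, stained with Giemsa over 3 h, then counted.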

Data set [9] deals with HCT-116. Nature of the data set: Cytotoxicity against human HCT116 cells assessed as cell viability under normoxic condition at 200 uM after 7 days by clonogenic assay. Format: functional. The gist of the method: as §3
A short description of data set [10]: Antiangiogenic activity in 3-day-old embryonated chicken eggs at 300 ng/CAM measured on 7th embryonic day by CAM assay. It counts as functional, Gallus gallus, Egg.
Data set [11] concerns the target T1, Hypoxia inducible factors; HIF-1-alpha, HIF-2-alpha (Homo sapiens) (UniProt Q16665+Q99814). Kind of data set: Inhibition of HIF1-dependent VEGFA mRNA expression in human HCT116 cells under hypoxic condition at 50 uM after 24 hrs by RT-PCR analysis. Format: cell-based. Particulars: HCT-116. The gist of the method:
(§4)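 HCT116 cells seeded at 1 × 10^6 per dish in McCoy's 5A/10% FBS, grown 24 h, then treated 24 h under hypoxia (1% O2) or normoxia. Total RNA extracted directly after treatment. Real-time RT-PCR run as 95 °C 30 s, then 40 cycles of 95 °C 5 s and 60 °C 30 s. Normalized to 18S rRNA, relative expression by 2^-ΔΔCT; mean ± SD.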

Data set [12] can be described thus: Modulation of HIF1 expressed in HEK293 cells assessed as luciferase activity under hypoxic condition after 24 hrs by luminometer analysis. Format: cell-based. The settings on record: HEK293, 24 h.
The target of data set [13] is T1, Hypoxia inducible factors; HIF-1-alpha, HIF-2-alpha (Homo sapiens). Nature of the data set: Inhibition of HIF1-dependent HK2 mRNA expression in human HCT116 cells under hypoxic condition at 50 uM after 24 hrs by RT-PCR analysis. Particulars: HCT-116. It counts as cell-based. The gist of the method: as §4
The target is the same in data set [14]. Kind of data set: Inhibition of HIF1-dependent GLUT1 mRNA expression in human HCT116 cells under hypoxic condition at 50 uM after 24 hrs by RT-PCR analysis. The settings on record: HCT-116. Format: cell-based. The gist of the method:
as §4

Data set [15] concerns HEK293. Nature of the data set: Modulation of HIF1 expressed in HEK293 cells assessed as luciferase activity under hypoxic condition at 30 uM after 24 hrs by luminometer analysis relative to hypoxic control. It counts as cell-based. In outline: as §2
The test system of data set [16] is HCT-116. Nature of the data set: Cytotoxicity against human HCT116 cells assessed as cell viability under normoxic condition at 50 uM after 24 hrs by MTT assay. It counts as functional.
Data set [17] concerns HCT-116. Nature of the data set: Cytotoxicity against human HCT116 cells assessed as cell viability under hypoxic condition at 50 uM after 24 hrs by MTT assay. It counts as functional. In outline:
as §1

Data set [18] concerns HCT-116. Nature of the data set: Cytotoxicity against human HCT116 cells assessed as cell viability under normoxic condition at 50 uM after 7 days by clonogenic assay. It counts as functional.
Data set [19] deals with HCT-116. Kind of data set: Cytotoxicity against human HCT116 cells assessed as cell viability under hypoxic condition at 50 uM after 7 days by clonogenic assay. It counts as functional.

Turning to `C=C(C)[C@@H]1CC[C@]2(C)CC[C@]3(C)[C@H](CC[C@@H]4[C@@]5(C)CC[C@H](OC(=O)C[C@H](O)CCCCCCCCCCCCC)C(C)(C)[C@@H]5CC[C@]43C)[C@@H]12`, the solubility entry in data set [1] is “Insoluble”.
Regarding `COC(=O)/C=C/c1ccc(O)c(CC=C(C)C)c1` [PLICATIN B], in the data set on HCT-116 [2], the half-maximal inhibitory concentration (IC50) was 10.6 µM.
`O=C(O)/C=C/c1ccc(OC(=O)CCc2ccccc2)cc1`: the Ratio in the data set on HEK293 [3] came out at 1.08.
On to `C=CCc1cc(/C=C/C(=O)O)ccc1O`, for which the Activity in the data set with HCT-116 [4] turned out to be 98.4%. The Ratio with HEK293 [3] came out at 0.9.
As to `COc1ccc(/C=C/C(=O)O)cc1CC=C(C)C`, the Activity in the data set on HCT-116 [4] stood at 95.7%. Moreover, in the data set on HEK293 [3], the Ratio stood at 0.82.
On the same counts, the results for `CC(C)(C)c1cc(/C=C/C(=O)O)cc(C(C)(C)C)c1O` are 108.4% and 0.77.
The matching figures for `O=C(O)/C=C/c1ccc(O)cc1` [COUMARIC ACID]: 99.3% and 0.93.
With `CC(C)=CCc1cc(/C=C/C(=O)O)ccc1OC(=O)CCc1ccccc1` [BACCHARIN], the Activity is listed as 58.2% in the data set with HCT-116 [5], 69.4% in the data set on HCT-116 [7], 74% in the data set with HCT-116 [8] and 74.8% in the data set with HCT-116 [9]. In the data set with HCT-116 [6], the inhibition entry is “Dose-dependent effect”. In the data set with HEK293 [3], the Ratio came to 0.52. Further, the “inhibition (INH)” value in [10] was 83.2%. For the same molecule, the inhibition entry in data set [11], in [13] and in data set [14] was “Active” in each case. Besides, the concentration for half-maximal inhibition (IC50) in data set [12] turned out to be 77.4 µM.
`COC(=O)/C=C/c1ccc(OC)c(CC=C(C)C)c1` [PALICATIN B METHYL ETHER]: the Ratio in the data set with HEK293 [15] was determined as 1.17. Moreover, the half-inhibitory concentration (IC50) in the data set with HCT-116 [2] came to 37.6 µM.
For the molecule `COc1ccc(-c2oc3cc(O)cc(O)c3c(=O)c2O)cc1` [KAEMPFERIDE], the Activity with HCT-116 [16] was determined as 102.5%; with HCT-116 [17], 173.3%; with HCT-116 [18], 79.9%; in the data set with HCT-116 [19], 87.6%. In data set [10], the “inhibition (INH)” value worked out at 39.5%.
On to `CC(C)=CCc1cc(/C=C/C(=O)O)ccc1O` [DRUPANIN], for which the Activity in the data set with HCT-116 [5] was 127.1%; with HCT-116 [7] it was 146%; with HCT-116 [8], 101.2%; in the data set on HCT-116 [9], 105.8%. For the same molecule, the inhibition result with HCT-116 [6] was “Dose-dependent effect”. In the data set with HEK293 [3], the Ratio came to 0.36. In addition, the “inhibition (INH)” value in data set [10] is 84.3%. The inhibition entry in data set [11], in [13] and in data set [14] was “Active” each time. Also, the IC50 in [12] was 25.6 µM.
Consider `CC(C)=CCc1cc(/C=C/C(=O)O)cc(CC=C(C)C)c1O` [ARTEPILLIN], for which, in the data set with HCT-116 [5], the Activity is recorded as 53.3%. Besides, the Ratio in the data set with HEK293 [3] amounted to 1.09. Moreover, the “inhibition (INH)” value in data set [10] amounted to 80.9%.
Take `COc1ccc(-c2oc3cc(O)c(OC)c(O)c3c(=O)c2O)cc1` [BETULETOL]: the Activity in the data set with HCT-116 [16] is 69%; in the data set with HCT-116 [17], 86.8%; in the data set on HCT-116 [18], 96.8%; with HCT-116 [19], 90.3%. Further, the “inhibition (INH)” value in data set [10] is 46.7%.

Values taken from ChEMBL document CHEMBL1817552, “Isolation, identification, and biological evaluation of HIF-1-modulating compounds from Brazilian green propolis” (Bioorg Med Chem, 2011).
